# Calb biofilm kill = mixture kills Candida albicans biofilm cells | C. albicans biofilm persisters + clotrimazole, fluorescence viability; primary screen in compound mixtures of four per well | inhibition, % at 7.6 µM | actives 0.02% (n = 120,000);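 active means inhibition above 30.3% in the primary screen of four-compound pools, then above 30% when the compound was retested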;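 further: compounds exposed to preformed 24 h biofilms for 48 h; 0% = untreated biofilm control and 100% = clotrimazole plus chlorhexidine kill blank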
#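 Test system: C. albicans biofilms. Buffer or medium: RPMI/MOPS medium, pH 7.0. Timing: 48 h compound exposure at 37 °C. Technique: Alamar Blue fluorescence. Evaluation: percent inhibition of biofilm viability.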
# Bim-Mcl-1 = human Bim-Mcl-1 interaction inhibition | Bead-based flow cytometry, Bim peptide-Mcl-1 binding | actives 0.1% (n = 190,000) | inhibition, % at 10 µM | Q07820 | AID 1009; in the data active means inhibition above about 40%;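 further: 0% = no compound tracer wells and 100% = peptide blocker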
# Target sequence (Q07820 whole entry, looked up): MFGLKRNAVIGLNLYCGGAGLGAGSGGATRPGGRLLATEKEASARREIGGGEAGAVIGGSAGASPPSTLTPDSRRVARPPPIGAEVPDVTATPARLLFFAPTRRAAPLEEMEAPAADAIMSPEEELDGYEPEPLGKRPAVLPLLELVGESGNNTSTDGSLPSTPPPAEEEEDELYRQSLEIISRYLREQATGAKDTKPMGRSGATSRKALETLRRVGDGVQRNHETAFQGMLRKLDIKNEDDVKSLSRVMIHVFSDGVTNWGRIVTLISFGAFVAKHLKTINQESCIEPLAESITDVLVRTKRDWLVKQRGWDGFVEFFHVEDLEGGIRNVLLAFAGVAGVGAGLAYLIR
# Hck Nef HTS = blocks Nef-activated human Hck kinase; AID 463187; actives 0.68% (n = 220,000); P08631; Recombinant Hck-YEEI plus Nef, Z-Lyte FRET kinase assay; inhibition, % at 20 µM;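 active means Hck-Nef kinase inhibition above about 50%, limit read from the data; inactive means inhibition below that limit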;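 further: 0% = DMSO with Hck plus Nef and 100% = Hck alone without Nef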
# 14-3-3 Bad inh = disrupts binding of bovine 14-3-3 zeta to phospho-Bad peptide; inhibition, % at 21.7 µM; actives 0.71% (n = 220,000); TR-FRET 14-3-3zeta/Dy647-pBad peptide displacement, 1 h;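 active means inhibition above about 70%, limit read from the data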;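 further: 0% = full 14-3-3 plus peptide FRET controls and 100% = background without 14-3-3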
# Target sequence (P63103 whole entry, looked up): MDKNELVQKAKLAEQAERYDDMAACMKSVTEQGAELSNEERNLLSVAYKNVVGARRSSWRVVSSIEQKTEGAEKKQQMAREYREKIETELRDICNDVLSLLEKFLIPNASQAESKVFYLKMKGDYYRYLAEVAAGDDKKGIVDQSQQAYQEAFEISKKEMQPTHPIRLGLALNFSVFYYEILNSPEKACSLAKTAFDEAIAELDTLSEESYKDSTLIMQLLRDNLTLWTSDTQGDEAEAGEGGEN
# Mcl1 Bid PPI = Mcl-1/Bid interaction inhibition; Q07820; inhibition, % at 21.7 µM; TR-FRET Mcl-1/Bid-Dy647 peptide binding, 1536-well; actives 0.97% (n = 220,000);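 active means compounds that cut the binding signal by more than half at the single screening dose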;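 further: His-tagged Mcl-1 with europium anti-His antibody binding Bid BH3 peptide; 0% = Mcl-1 plus peptide wells and 100% = peptide-only wells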
# Mcl1-Noxa inh = disrupts binding of human Mcl-1 to Noxa peptide | Q07820 | TR-FRET Mcl-1/Noxa peptide binding, 2 h | inhibition, % at 21.7 µM | actives 1.5% (n = 220,000) | AID 1022;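 active means compounds that cut the protein-peptide binding signal by more than 50% relative to plate controls in a single-dose test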;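 further: His-tagged Mcl-1 with rhodamine Noxa BH3 peptide and terbium anti-His antibody; 0% = Mcl-1 plus Noxa peptide wells and 100% = peptide-only wells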
# Starred values were filed as active, the others as inactive; · = no result shown; [ ] = remark or other dose. The list is not random: actives were taken first. Their share in the collection is about 3.2%.
SMILES,Calb biofilm kill,Bim-Mcl-1,Hck Nef HTS,14-3-3 Bad inh,Mcl1 Bid PPI,Mcl1-Noxa inh
Cc1ccccc1N=Nc1ccc(O)c2ncccc12,19.4,4.0,2.8,-4.7,-63.0,-34.6
CCOc1nc(NCCO)nc(Nc2ccccc2F)n1,7.0,1.0,17.5,-9.4,-20.4,2.1
Cn1c(SCC(=O)N=Nc2c(O)[nH]c3ccccc23)nc2ccccc21,8.7,-7.0,1.5,3.5,82.9*,41.5
CCc1nnc(NC(=O)c2cc(-c3ccco3)nc3ccccc23)s1,5.7,1.0,-1.8,-0.4,-31.4,82.1*
CCN1CCN(C(=S)NCCc2ccccc2)CC1,·,2.0,0.0,84.9*,4.2,11.3
Cc1nc(NC(=O)CC(C)C)sc1-c1csc(Nc2ccc(Cl)cc2)n1,·,64.0*,-0.5,19.1,4.1,43.7
COc1cc(/C=N/NC(=O)c2cc(-c3ccco3)nc3ccccc23)cc(OC)c1O,23.9,·,45.8,6.8,-23.4,82.0*
Cc1cc(C)c2nc(N3CCCN(C(=O)c4ccco4)CC3)c(C#N)cc2c1,·,1.0,14.7,12.1,54.9*,72.9*
COC(=O)c1ccccc1NC(=O)CCS(=O)(=O)c1ccc(Br)cc1,11.5,0.0,19.5,80.9*,-107.8,45.8
O=C1N=c2ccccc2=C1c1sc(=S)n(Cc2ccccc2Cl)c1O,17.4,·,23.7,-8.5,-22.1,3.2
CCCCc1cc2c(cc1NC(=O)CN1CCCCC1)OCCO2,7.2,·,11.0,-5.6,4.1,16.1
COc1cc(OC)cc(C(=O)N2CCC(N3CCN(c4ccccc4OC)CC3)CC2)c1,9.4,-4.0,6.2,43.4,57.2*,13.8
CCc1nc(Sc2nc(C)cc(C)n2)c2oc3ccccc3c2n1,·,-4.0,1.3,25.9,34.0,1.2
COc1cccc(N/C(SCc2ccccc2C)=C(/C#N)C(=O)NCc2cccs2)c1,27.5,-3.0,2.1,-4.2,54.0*,47.8
CCN1CCN(CCCNC(=O)c2ccc(/C=C3/Sc4ccccc4N(Cc4ccccc4F)C3=O)cc2)CC1,16.3,0.0,-7.7,80.8*,-9.2,32.4
CC1CCc2c(sc(Nc3nc4c(F)cccc4s3)c2C(N)=O)C1 (stereo not drawn),9.2,-3.0,9.7,2.8,42.5,101.3*
C=CCC(Nc1ccccc1)c1ccc(OC)c(OC)c1 (stereo not drawn),15.1,·,23.9,-8.5,-49.4,11.4
CCCC(=O)Oc1ccc2c(C)cc(=O)oc2c1,5.7,-8.0,76.6*,-14.6,-10.2,-7.4
CCCC(C)NCC(=O)Nc1ccccc1-c1ccccc1 (stereo not drawn),·,-3.0,3.4,72.3*,22.0,16.4
O=C(Nc1ccccc1[N+](=O)[O-])C1=C(O)CCn2c1nc1ccccc12,·,6.0,-7.1,·,24.0,71.8*
C=CCc1cc(Cl)ccc1OCCNCCCOC,7.4,0.0,5.5,49.7,17.7,25.7
CCOc1ccc(C2C(C(=O)Nc3ccc(F)cc3)=C(C)Nc3nc(CCCO)nn32)cc1 (stereo not drawn),·,-1.0,0.9,77.1*,-19.7,4.0
O=C1/C(=C/c2ccc(O)c([N+](=O)[O-])c2)SC(=S)N1Cc1ccccc1,17.3,-2.0,10.9,-1.2,13.4,56.4*
COc1ccc(N2CCN(C(C)C(=O)N3CCCC3)CC2)cc1 (stereo not drawn),9.6,-1.0,11.9,78.8*,19.7,29.1
Cn1c(=NC(=O)c2ccccc2[N+](=O)[O-])sc2cc(S(C)(=O)=O)ccc21,9.8,-3.0,5.7,-11.3,-14.8,0.3
SMILES,Calb biofilm kill,Bim-Mcl-1,Hck Nef HTS,14-3-3 Bad inh,Mcl1 Bid PPI,Mcl1-Noxa inh
S=C(Nc1ccc(Cl)cc1)NC1CC2CCC(C1)N2Cc1ccccc1 (stereo not drawn),11.0,-2.0,-8.2,2.2,-35.5,7.3
COc1ccc(C2C(C(=O)N3CCCCC3)CC(=O)N2c2ccc(OC)cc2)cc1 (stereo not drawn),·,-5.0,-0.7,2.3,-14.2,-9.1
O=C1NC2(CCc3ccccc3C2)C(=O)N1CCOc1cccc(Cl)c1 (stereo not drawn),-2.2,-4.0,-15.4,4.1,0.8,15.3
CN=c1scc(C)n1/N=C/c1cc(Br)c(O)c(OC)c1,22.4,0.0,41.5,-5.8,-40.1,52.6*
COCCN1C=C(C(=O)OC)C(c2ccccc2Cl)C(C(=O)OC)=C1,19.2,2.0,153.1*,-7.8,-21.1,12.8
CC1CCCCN1S(=O)(=O)c1ccc(NC(=O)CSc2nnnn2C)cc1 (stereo not drawn),·,1.0,-4.0,-2.8,-18.0,-9.2
O=S(=O)(c1ccccc1)N1CCN(CC2CC3C=CC2C3)CC1 (stereo not drawn),6.5,0.0,-5.6,5.5,-3.6,17.3
Cc1cccc2sc(NC(=O)c3cc(S(=O)(=O)N(C)C)ccc3N3CCCC3)nc12,0.7,0.0,-1.8,-9.4,-17.6,-13.9
O=c1c2ccccc2nc2c3ccccc3c(Cl)nn12,1.6,6.0,18.6,-5.6,-11.9,-1.1
CCOc1cc(/C=C2\C(=O)N(c3nc(-c4ccc(Br)cc4)cs3)N=C2c2ccccc2)ccc1O,·,-3.0,2.3,10.3,81.5*,93.7*
COc1cc(/C=N/NC(=O)c2ccc(Cn3cc([N+](=O)[O-])cn3)o2)cc(Br)c1O,23.4,0.0,18.1,-9.6,-23.3,55.7*
Cc1cc(C)c(S(=O)(=O)/N=C2\C=CC(=O)C(Cl)=C2)c(C)c1,·,1.0,1.8,16.7,46.7,95.5*
COc1ccc(C(CC(=O)N2CCCCC2)c2c(OC)cc(OC)c3c(-c4ccccc4)cc(=O)oc23)cc1 (stereo not drawn),17.6,·,35.6,20.9,-102.4,63.4*
O=C(c1ccccc1)c1nc2c(n1O)CCCCC2,-4.2,-2.0,1.0,-9.0,-26.2,2.9
Cc1ccc(N2CCN(/N=C/C3=C(N4CCOCC4)C(=C\c4ccccc4)/CC3)CC2)cc1,8.6,·,26.8,-1.6,-23.5,-3.5
Cc1c(C(=O)Oc2ccc(-c3cnc4ccccc4n3)cc2)cccc1[N+](=O)[O-],·,-8.0,4.8,21.5,50.4,67.3*
Cc1ccc(NC2c3ncccc3C(=O)N2Cc2ccc(F)cc2)cc1 (stereo not drawn),·,-4.0,1.8,57.1,50.5*,31.8
NC(=O)NC(CC(=O)NCCc1ccc(S(N)(=O)=O)cc1)c1ccc(Cl)cc1 (stereo not drawn),12.3,·,10.1,-0.1,83.6*,3.2
COc1ccc(-c2ccc(-c3noc(-c4ccccc4F)n3)c(OC)n2)cc1,·,2.0,-9.6,-4.0,55.6*,·
COc1ccc(-n2nnnc2SCC(=O)c2cccc(OC)c2)cc1,·,-2.0,-0.1,-8.2,7.1,0.0
CC(=O)N1CCN(Cc2nc3cc(NC(=O)Nc4ccccc4)ccc3n2C)CC1,10.8,0.0,3.5,-5.0,-17.5,11.7
COc1ccc(NC(=O)CSc2nnc(NC(=O)c3ccco3)s2)cc1,1.8,-1.0,18.9,-8.2,-5.2,10.0
CCN(CC)c1ccc(NC(=S)NCC2CCCO2)cc1 (stereo not drawn),1.8,-2.0,-4.2,-10.2,-30.9,8.1
Cc1cccc(N=C2NC(=O)S/C2=C\c2ccco2)c1,11.2,0.0,0.3,-2.8,3.7,35.5
COc1ccc(S(=O)(=O)Nc2ccc(S(=O)(=O)Nc3ccc(F)cc3)cc2)cc1C,6.9,9.0,-8.6,10.4,18.4,12.1
COC1=C/C(=C/c2c(N)n3c(nc2=O)sc2cc(S(C)(=O)=O)ccc23)C=CC1=O,20.6,·,-92.4,-8.9,-8.6,54.3*
